Laboratory results from ChEMBL document CHEMBL5034008, “Diversity-Oriented A3-Macrocyclization for Studying Influences of Ring-Size and Shape of Cyclic Peptides: CD36 Receptor Modulators” (J Med Chem, 2021).
pIC50: −log10 of the molar value. Non-standard residues stand in square brackets, D forms with d. Residues, ends and D or L forms follow the SMILES beside them. ξ: configuration not given here. *: point of attachment. X1 = CCCCCCCCCCCCCCCC(=O)OCC(C*)OC(=O)CCCCCCCCCCCCCCC; ξC = NC(CS)C(=O)O

How the values were obtained:
[1] = target: Platelet glycoprotein 4 (Rattus norvegicus, UniProt Q07969); assay: Displacement of [125I]-Tyr-Bpa-Ala-hexarelin from rat CD36 receptor in heart tissue membrane incubated for 60 mins by competitive receptor binding assay; assay type: cell membranes
Procedure, shortened: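 Rat heart membranes (50 μg) incubated in the dark with 250,000 cpm [125I]-Tyr-Bpa-Ala-hexarelin in 50 mM Tris-HCl pH 7.4, 2 mM EGTA, 0.05% bacitracin, with competitor at 0.1–10 μM; hexarelin as reference. Nonspecific binding defined with 50 μM peptide. 60 min at 22 °C, then UV photolysis at 365 nm for 15 min at 4 °C. Pellets resolved on 7.5% SDS-PAGE.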

[2] = target: Platelet glycoprotein 4 (Mus musculus) (UniProt Q08857); assay: Modulation of CD36 receptor in mouse RAW 264.7 cells assessed as inhibition of R-FSL-1-induced NO production at competitive receptor binding assay IC50 concentration pretreated for 30 mins followed by R-FSL-1 stimulation measured after 19 hrs by fluorescence plate reader assay relative to R-FSL-1; assay type: cell-based; set-up: scale not given: the % may be the effect or the level left
[3] = target: Platelet glycoprotein 4 (Mus musculus) (UniProt Q08857); assay: Modulation of CD36 receptor in mouse RAW 264.7 cells assessed as inhibition of R-FSL-1-induced CCL-2 production pretreated for 30 mins followed by R-FSL-1 stimulation measured after 4 hrs by ELISA; assay type: cell-based; conditions: RAW264.7, filed as modulator, time 4.5 hrs
Procedure, shortened: (§1)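 RAW 264.7 cells seeded at 1.5 × 10^5 per well and weaned overnight in DMEM with 1% pen/strep. Medium then changed to DMEM with 0.2% BSA. Cells pretreated 30 min with peptide at 10^-7 M, with linear [azaTyr4]-GHRP-6 as reference. Stimulated with R-FSL-1 at 300 ng/mL for 4 h at 37 °C. TNF-α or CCL-2 in supernatant measured by ELISA. Inhibition % = (FSL-1 − treated)/(FSL-1 − basal) × 100.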

[4] = target: Platelet glycoprotein 4 (Mus musculus) (UniProt Q08857); assay: Modulation of CD36 receptor in mouse BMA3.1A7 cells assessed as inhibition of R-FSL-1-induced IL-1beta production […] measured after 4 hrs by ELISA; assay type: cell-based; conditions: filed as modulator, time 4.5 hrs
[5] = target: Platelet glycoprotein 4 (Mus musculus) (UniProt Q08857); assay: Modulation of CD36 receptor in mouse RAW 264.7 cells assessed as inhibition of R-FSL-1-induced TNFalpha production at competitive receptor binding assay IC50 concentration pretreated for 30 mins followed by R-FSL-1 stimulation measured after 19 hrs by ELISA relative to R-FSL-1; assay type: cell-based; set-up: scale not given: the % may be the effect or the level left; conditions: RAW264.7, time 19.5 hrs
[6] = target: Platelet glycoprotein 4 (Mus musculus) (UniProt Q08857); assay: Modulation of CD36 receptor in mouse RAW 264.7 cells assessed as inhibition of R-FSL-1-induced TNFalpha production pretreated for 30 mins followed by R-FSL-1 stimulation measured after 4 hrs by ELISA; assay type: cell-based; conditions: RAW264.7, filed as modulator, time 4.5 hrs; procedure, shortened: as §1
[7] = target: Platelet glycoprotein 4 (Mus musculus) (UniProt Q08857); assay: Modulation of CD36 receptor in mouse BMA3.1A7 cells assessed as inhibition of R-FSL-1-induced IL-1beta production at competitive receptor binding assay IC50 concentration pretreated for 30 mins followed by R-FSL-1 stimulation measured after 4 hrs by ELISA relative to R-FSL-1; assay type: cell-based; set-up: scale not given: the % may be the effect or the level left; conditions: time 4.5 hrs
[8] = target: Platelet glycoprotein 4 (Mus musculus) (UniProt Q08857); assay: Modulation of CD36 receptor in mouse RAW 264.7 cells assessed as inhibition of R-FSL-1-induced CCl-2 production at competitive receptor binding assay IC50 concentration pretreated for 30 mins followed by R-FSL-1 stimulation measured after 19 hrs by ELISA relative to R-FSL-1; assay type: cell-based; set-up: scale not given: the % may be the effect or the level left
[9] = target: Platelet glycoprotein 4 (Mus musculus) (UniProt Q08857); assay: Modulation of CD36 receptor in mouse RAW 264.7 cells assessed as inhibition of R-FSL-1-induced NO production pretreated for 30 mins followed by R-FSL-1 stimulation measured after 1140 min by fluorescence plate reader assay; assay type: cell-based; conditions: RAW264.7, filed as modulator, time 1170.0 min
Procedure, shortened: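 RAW 264.7 cells seeded at 1.5 × 10^5 per well in DMEM with pen/strep. After 2 h, medium changed to DMEM with 0.2% BSA containing peptide. Cells stimulated with R-FSL-1 at 300 ng/mL for 19 h. Nitrite in 25 μL supernatant reacted with 0.5 μg 2,3-diaminonaphthalene in 50 mM phosphate pH 7.5, 15 min at room temperature in the dark, stopped with NaOH. Fluorescence read.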

[10] = RAW264.7, filed as modulator, time 19.5 hrs

Sequence of Platelet glycoprotein 4 (Mus musculus) (Q08857 whole entry): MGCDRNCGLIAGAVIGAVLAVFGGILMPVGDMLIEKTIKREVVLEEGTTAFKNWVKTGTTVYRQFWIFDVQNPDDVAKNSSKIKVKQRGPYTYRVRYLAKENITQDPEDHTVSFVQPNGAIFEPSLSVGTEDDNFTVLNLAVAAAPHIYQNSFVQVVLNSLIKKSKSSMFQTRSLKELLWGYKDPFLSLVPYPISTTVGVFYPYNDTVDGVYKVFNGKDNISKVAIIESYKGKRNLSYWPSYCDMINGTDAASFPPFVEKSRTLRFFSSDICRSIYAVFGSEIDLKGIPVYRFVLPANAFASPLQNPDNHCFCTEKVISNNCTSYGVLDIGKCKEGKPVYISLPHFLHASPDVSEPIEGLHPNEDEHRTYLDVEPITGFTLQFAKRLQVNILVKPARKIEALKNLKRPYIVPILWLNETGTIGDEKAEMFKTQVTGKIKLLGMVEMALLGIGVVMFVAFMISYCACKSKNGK
Sequence of Platelet glycoprotein 4 (Q07969 whole entry): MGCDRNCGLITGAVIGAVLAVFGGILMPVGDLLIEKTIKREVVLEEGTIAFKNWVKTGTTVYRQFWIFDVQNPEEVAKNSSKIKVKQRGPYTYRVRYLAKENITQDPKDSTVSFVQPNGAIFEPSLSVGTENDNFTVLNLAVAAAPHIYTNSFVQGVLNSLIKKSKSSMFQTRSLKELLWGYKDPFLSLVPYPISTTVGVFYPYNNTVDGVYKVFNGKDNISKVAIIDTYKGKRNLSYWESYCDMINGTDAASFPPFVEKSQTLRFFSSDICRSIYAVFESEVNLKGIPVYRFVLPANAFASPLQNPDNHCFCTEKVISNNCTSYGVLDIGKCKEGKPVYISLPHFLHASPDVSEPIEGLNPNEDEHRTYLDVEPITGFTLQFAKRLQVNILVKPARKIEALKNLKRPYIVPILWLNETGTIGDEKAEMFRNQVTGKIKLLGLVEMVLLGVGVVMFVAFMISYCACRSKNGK

| SMILES | pIC50 [1] | Activity ([2]; RAW264.7, time 1170.0 min) | Activity [3] | Activity [4] | Activity [5] | Activity [6] | Activity [7] | Activity ([8]; RAW264.7, time 19.5 hrs) | Activity [9] | Activity ([7]; filed as modulator) | Activity ([2]; RAW264.7, filed as modulator, time 1170.0 min) | Activity [8, 10] |
| --- | --- | --- | --- | --- | --- | --- | --- | --- | --- | --- | --- | --- |
| CCCN1CC#CCN(NC(=O)[C@H](C)N)C(=O)N[C@H](Cc2c[nH]c3ccccc23)C(=O)N[C@@H](C)C(=O)N[C@@H](Cc2c[nH]c3ccccc23)C(=O)N[C@H](Cc2ccccc2)C(=O)N[C@H](C(N)=O)CCCC1 | 5.73 | 4% | 918 pmol | 313 pmol | 12% | 4460 pmol | 29% | 13% | 2.75 µM | – | – | – |
| C=CCN1CC#CCN(NC(=O)[C@H](C)N)C(=O)N[C@@H](C)C(=O)N[C@@H](Cc2c[nH]c3ccccc23)C(=O)N[C@H](Cc2ccccc2)C(=O)N[C@H](C(N)=O)CC1 | 4.99 | 15% | 954 pmol | 389 pmol | 3% | 4850 pmol | 6% | 17% | 2.51 µM | – | – | – |
| C=CCN1CC#CCN(NC(=O)[C@H](C)N)C(=O)N[C@H](Cc2c[nH]c3ccccc23)C(=O)N[C@@H](C)C(=O)N[C@@H](Cc2c[nH]c3ccccc23)C(=O)N[C@H](Cc2ccccc2)C(=O)N[C@H](C(N)=O)CC1 | 5.32 | 27% | 857 pmol | 271 pmol | 19% | 4180 pmol | – | 28% | 2.26 µM | 41% | – | – |
| C[C@H](N)C(=O)NN1CC#CCN(CC2CC2)CCCC[C@@H](C(N)=O)NC(=O)[C@@H](Cc2ccccc2)NC(=O)[C@H](Cc2c[nH]c3ccccc23)NC(=O)[C@H](C)NC(=O)[C@@H](Cc2c[nH]c3ccccc23)NC1=O | 5.51 | 14% | 984 pmol | 366 pmol | 8% | 4620 pmol | 13% | 21% | 2.53 µM | – | – | – |
| C=CCN1CC#CCN(NC(=O)[C@H](C)N)S(=O)(=O)N[C@H](Cc2c[nH]c3ccccc23)C(=O)N[C@@H](C)C(=O)N[C@@H](Cc2c[nH]c3ccccc23)C(=O)N[C@H](Cc2ccccc2)C(=O)N[C@H](C(N)=O)CCCC1 | 4.99 | 4% | 969 pmol | 378 pmol | -4% | 5120 pmol | 6% | 15% | 2.74 µM | – | – | – |
| C=CCN1CC#CCN(NC(=O)[C@H](C)N)C(=O)N[C@@H](C)C(=O)N[C@@H](Cc2c[nH]c3ccccc23)C(=O)N[C@H](Cc2ccccc2)C(=O)N[C@H](C(N)=O)CCCC1 | – | – | 758 pmol | 291 pmol | 27% | 3840 pmol | 35% | 39% | 2.3 µM | – | 25% | – |
| C=CCN1CC#CCN(N)C(=O)N[C@H](Cc2c[nH]c3ccccc23)C(=O)N[C@@H](C)C(=O)N[C@@H](Cc2c[nH]c3ccccc23)C(=O)N[C@H](Cc2ccccc2)C(=O)N[C@H](C(N)=O)CCCC1 | < 4.30 | 5% | 1040 pmol | 388 pmol | 2% | 4900 pmol | 7% | 6% | 2.72 µM | – | – | – |
| C[C@H](N)C(=O)NN1C/C=C\CN(CC2CC2)CCCC[C@@H](C(N)=O)NC(=O)[C@@H](Cc2ccccc2)NC(=O)[C@H](Cc2c[nH]c3ccccc23)NC(=O)[C@H](C)NC(=O)[C@@H](Cc2c[nH]c3ccccc23)NC1=O | 5.04 | 12% | 903 pmol | 312 pmol | 3% | 4820 pmol | 9% | 23% | 2.57 µM | – | – | – |
| CCCCCCCCCCCCCCCC(=O)OCC(CSCC(N)C(=O)NCC(=O)N[C@@H](CC(=O)O)C(=O)N1CCC[C@H]1C(=O)N[C@@H](CCCCN)C(=O)N[C@@H](Cc1cnc[nH]1)C(=O)N1CCC[C@H]1C(=O)N[C@@H](CCCCN)C(=O)N[C@@H](CO)C(=O)N[C@@H](Cc1ccccc1)C(=O)O)OC(=O)CCCCCCCCCCCCCCC (some centres not stated) (H-[ξC](X1)GDPKHPKSF-OH) | – | – | 1100 pmol | 410 pmol | – | 4970 pmol | – | – | 2.82 µM | – | – | – |
| C=CCN1CC#CCN(NC(=O)[C@H](C)NC(C)=O)C(=O)N[C@H](Cc2c[nH]c3ccccc23)C(=O)N[C@@H](C)C(=O)N[C@@H](Cc2c[nH]c3ccccc23)C(=O)N[C@H](Cc2ccccc2)C(=O)N[C@H](C(N)=O)CCCC1 | – | 23% | 707 pmol | 304 pmol | 22% | 4040 pmol | 32% | – | 2.35 µM | – | – | 45% |
| C=CCN1CC#CCN(NC(C)=O)C(=O)N[C@H](Cc2c[nH]c3ccccc23)C(=O)N[C@@H](C)C(=O)N[C@@H](Cc2c[nH]c3ccccc23)C(=O)N[C@H](Cc2ccccc2)C(=O)N[C@H](C(N)=O)CCCC1 | – | 18% | 785 pmol | 351 pmol | 10% | 4560 pmol | 18% | 36% | 2.45 µM | – | – | – |
| C=CCN1CC#CCN(NC(=O)[C@H](C)N)C(=O)N[C@H](Cc2c[nH]c3ccccc23)C(=O)N[C@@H](C)C(=O)N[C@@H](Cc2c[nH]c3ccccc23)C(=O)N[C@H](Cc2ccccc2)C(=O)N[C@H](C(N)=O)CCCC1 | 7.00 | 35% | 672 pmol | 253 pmol | 25% | 3940 pmol | – | – | 2.11 µM | 46% | – | 50% |
| CCCN1CCCC[C@@H](C(N)=O)NC(=O)[C@@H](Cc2ccccc2)NC(=O)[C@H](Cc2c[nH]c3ccccc23)NC(=O)[C@H](C)NC(=O)[C@@H](Cc2c[nH]c3ccccc23)NC(=O)N(NC(=O)[C@H](C)N)CCCC1 | 5.65 | 36% | 802 pmol | 312 pmol | 21% | 4110 pmol | 29% | 34% | 2.08 µM | – | – | – |
| C=CCN1CC#CCN(NC(=O)[C@H](C)N)C(=O)N[C@H](Cc2c[nH]c3ccccc23)C(=O)N[C@@H](C)C(=O)N[C@@H](Cc2c[nH]c3ccccc23)C(=O)N[C@H](Cc2ccccc2)C(=O)N[C@H](C(N)=O)CCC1 | 4.88 | 15% | 971 pmol | 411 pmol | 8% | 4650 pmol | 0% | 15% | 2.52 µM | – | – | – |
| C=CCN1CC#CCN(NC(=O)[C@H](C)N)C(=O)N[C@@H](C)C(=O)N[C@@H](Cc2c[nH]c3ccccc23)C(=O)N[C@H](Cc2ccccc2)C(=O)N[C@H](C(N)=O)CCC1 | 4.64 | 0% | 1030 pmol | 381 pmol | 5% | 4760 pmol | 9% | 8% | 2.81 µM | – | – | – |
